Source: article PMC3182491 (Investigational new drugs, 2010)
Values joined by “and” are separate entries in the source; they are usually repeats but may differ in a detail not shown here. Identical values can stand only once.

Key:
[1] = tested on: GL-1 canine B-cell lymphoma line; assay: Annexin V-FITC/PI apoptosis detection by flow cytometry, GL-1 cells; assay type: cell-based
Outline: (§1)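 Cells were seeded at 100,000 per well in fresh medium holding 0, 5, 10 or 20 µM test compound, alongside a vehicle control. They were exposed 24 or 48 h at 37 °C, 5% CO2. Apoptosis was read by Annexin V-FITC/PI staining and flow cytometry, in triplicate. Lines were kept as suspensions in DMEM with P/S, plus 10% FBS (17-71, GL-1) or 20% FBS (CA46). Time and concentration effects were tested by 2-way ANOVA with Tukey or Dunnett post hoc.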

caspase-3 [2] = target: T1, caspase-3 (Homo sapiens, UniProt P42574); assay: Caspase-3 colorimetric assay in cell lysate, CA46 cells; assay type: cell-based; conditions: 10 or 20 µM, incubation ≤ 4 hours
T1 sequence (P42574 29-277): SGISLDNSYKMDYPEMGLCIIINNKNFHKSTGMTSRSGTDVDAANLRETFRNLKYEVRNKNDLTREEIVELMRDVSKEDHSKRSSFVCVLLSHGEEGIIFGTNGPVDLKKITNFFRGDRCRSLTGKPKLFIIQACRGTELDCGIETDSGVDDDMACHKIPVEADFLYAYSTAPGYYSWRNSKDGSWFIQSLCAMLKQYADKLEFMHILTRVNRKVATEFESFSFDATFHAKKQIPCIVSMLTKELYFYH
Outline: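 CA46 human B-cell lymphoma cells, grown in suspension in DMEM with 20% FBS and P/S at 37 °C, 5% CO2, were exposed to test compound at 10 or 20 µM for 0, 1, 2, 4, 24 and 48 h. Lysate from 2 million cells per time point was assayed with a colorimetric caspase-3 kit read at 405 nm, in duplicate. Activity was compared with vehicle-treated cells (hour 0) by one-way ANOVA and Dunnett's test.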

[3] = Pharmacokinetics after single IV bolus in healthy dogs; assay type: in vivo; conditions: dog
Outline: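 Six healthy hound dogs, crossover design with two-week washout. Test compound was freshly made at 15 mg/ml in 2-hydroxypropyl-β-cyclodextrin/sterile water and given at 1.0 mg/kg as a 10-min IV bolus. Jugular plasma was taken at 0-720 min and 24 h and assayed by LC-ES/MS/MS (deuterated internal standard). AUC and AUMC were taken by linear trapezoid extrapolated to infinity; A and B came from a two-compartment fit by residuals; Cls = dose/AUC.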

[4] = Plasma concentration during 48-hour IV constant rate infusion in healthy dogs; assay type: in vivo; conditions: dog, IV CRI
[5] = tested on: 17-71 canine B-cell lymphoma line; assay: Annexin V-FITC/PI apoptosis detection by flow cytometry, 17-71 cells; assay type: cell-based
Outline: as §1

[6] = tested on: CA46 human B-cell lymphoma line; assay: Annexin V-FITC/PI apoptosis detection by flow cytometry, CA46 cells; assay type: cell-based
Outline: as §1

[7] = Pharmacokinetics after single oral administration in healthy dogs; assay type: in vivo; conditions: dog; for AUC o-inf. / Cmax / F (absolute oral bioavailability) / Oral clearance / Tmax / t1/2 K10 (terminal elimination half-life): 1 mg/kg oral
Outline: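 Same six dogs in crossover, two-week washout. Test compound in 2-hydroxypropyl-β-cyclodextrin/sterile water was given once at 1.0 mg/kg as a 5-min oral slurry. Plasma was sampled at 0, 15, 30, 45, 60, 120, 240, 480, 720 min and 24 h and quantified by LC-ES/MS/MS. A one-compartment absorption model gave K01 and K10, Cmax and Tmax; Clo = dose/AUC0-inf; F = AUC oral/AUC IV × dose ratio.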

caspase-3 [8] = target: T2, caspase-3 (Canis lupus familiaris, UniProt Q8MKI5); assay: Caspase-3 colorimetric assay in cell lysate, GL-1 cells; assay type: cell-based, canine; conditions: 10 or 20 µM, incubation ≤ 4 hours
T2 sequence (Q8MKI5 29-277): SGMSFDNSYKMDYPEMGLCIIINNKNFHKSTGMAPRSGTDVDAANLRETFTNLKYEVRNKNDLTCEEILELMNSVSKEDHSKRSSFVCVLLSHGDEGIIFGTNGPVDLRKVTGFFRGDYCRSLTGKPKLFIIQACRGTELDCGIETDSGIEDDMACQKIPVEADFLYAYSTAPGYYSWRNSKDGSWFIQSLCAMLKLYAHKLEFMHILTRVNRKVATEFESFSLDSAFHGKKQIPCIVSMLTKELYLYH
Outline: (§2)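 Lymphoma cells were exposed to 10 or 20 µM test compound for 0, 1, 2, 4, 24 and 48 h at 37 °C, 5% CO2; hour 0 served as vehicle control. Lysates from 2 million cells per time point went into a colorimetric caspase-3 assay read at 405 nm, run in duplicate. Time points were compared to control by one-way ANOVA with Dunnett's test.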

caspase-3 [9] = target: T2, caspase-3; assay: Caspase-3 colorimetric assay in cell lysate, 17-71 cells; assay type: cell-based, canine; conditions: 10 or 20 µM, incubation ≤ 4 hours
Outline: as §2

[10] = Toxicity assessment of 48-hour IV constant rate infusion in healthy dogs; assay type: in vivo; conditions: dog
Outline: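 Four healthy dogs from the kinetic study received IV test compound as a 10-min loading dose, then a constant-rate maintenance infusion for 48 h. […] Haematologic, non-haematologic and gastrointestinal effects were checked weekly for 4 weeks.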

[11] = 1 mg/kg IV, individual dogs A-F, 1 mg/kg

C=CCc1cccc(/C=N/NC(=O)CN2CCN(Cc3ccccc3)CC2)c1O [PAC-1]
apoptosis ([1]; 48 hour, 10 µM): ~ 25%
cells remaining viable ([1]; 48 hours, 20 µM): ~ 60%
caspase-3 activity in cell lysate vs vehicle-treated control cells (caspase-3 [2]): failed to significantly increase
A (Y intercept, distribution phase) ([3]; 1 mg/kg IV, Mean ± SD, n=6): 1483.8 ± 723.0 ng/mL
AUC0-inf ([3]; 1 mg/kg IV, Mean ± SD, n=6): 1740 ± 309.6 ngxhr/ml
AUMC0-inf ([3]; 1 mg/kg IV, Mean ± SD, n=6): 4805 ± 1211 ngxhrxhr/ml
B (Y intercept, elimination phase) ([3]; 1 mg/kg IV, Mean ± SD, n=6): 249.0 ± 172.9 ng/mL
Cls (total body clearance) ([3]; 1 mg/kg IV, Mean ± SD, n=6): 9.578 ± 1.26 mL/min/kg
Vdc (volume of distribution in central compartment) ([3]; 1 mg/kg IV, Mean ± SD, n=6): 0.678 ± 0.254 L/kg
Vdss (volume of distribution at steady state) ([3]; 1 mg/kg IV, Mean ± SD, n=6): 1.643 ± 0.497 L/kg
Vdβ (volume of distribution in terminal elimination phase) ([3]; 1 mg/kg IV, Mean ± SD, n=6): 2.698 ± 0.865 L/kg
t1/2 β (terminal elimination half-life) ([3]; 1 mg/kg IV, Mean ± SD, n=6): 3.12 ± 0.67 h
A (Y intercept, distribution phase) [3, 11]: 1065 ng/mL and 2598 ng/mL and 908 ng/mL and 2199 ng/mL and 1119 ng/mL and 1014 ng/mL
AUC0-inf [3, 11]: 1730 ngxhr/ml and 2339 ngxhr/ml and 1468 ngxhr/ml and 1645 ngxhr/ml and 1709 ngxhr/ml and 1549 ngxhr/ml
AUMC0-inf [3, 11]: 4751 ngxhrxhr/ml and 6167 ngxhrxhr/ml and 3693 ngxhrxhr/ml and 3802 ngxhrxhr/ml and 4247 ngxhrxhr/ml and 6174 ngxhrxhr/ml
B (Y intercept, elimination phase) [3, 11]: 288 ng/ml and 584 ng/ml and 138 ng/ml and 176 ng/ml and 154 ng/ml (2×)
Cls (total body clearance) [3, 11]: 9.63 mL/min/kg and 7.13 mL/min/kg and 10 mL/min/kg and 10.1 mL/min/kg and 9.75 mL/min/kg and 10.8 mL/min/kg
Vdc (volume of distribution in central compartment) [3, 11]: 0.739 L/kg and 0.314 L/kg and 0.957 L/kg and 0.421 L/kg and 0.786 L/kg and 0.856 L/kg
Vdss (volume of distribution at steady state) [3, 11]: 1.587 L/kg and 1.127 L/kg and 1.715 L/kg and 1.405 L/kg and 1.454 L/kg and 2.574 L/kg
Vdβ (volume of distribution in terminal elimination phase) [3, 11]: 2.260 L/kg and 1.380 L/kg and 3.145 L/kg and 2.699 L/kg and 2.736 L/kg and 3.968 L/kg
t1/2 β (terminal half-life) [3, 11]: 2.71 h and 2.24 h and 3.20 h and 3.08 h and 3.24 h and 4.26 h
average peak plasma concentration ([3]; 1.0 mg/kg bolus IV, immediately following completion of infusion): 2.8 ± 0.6 µM
plasma concentration after 6 hours of infusion ([4]; average LD 5.8 mg/kg and MD 2.3 mg/kg/hour, n=4): 10.7 ± 2.0 µM
plateau plasma concentration ([4]; following completion of the first 24 hours): ~ 18 µM
cells staining only for Annexin-V-FITC (early apoptosis) ([5]; 48 hour, 20 µM): approximately 70%
apoptotic cells ([5]; 48 hours, PAC-1 ≥ 10 µM): ≥ 60%
fraction of apoptotic cells ([6]; 24 hour exposure): 20–35%
apoptosis ([6]; 48 hour, 10 µM): ≥ 50%
cells undergone apoptosis ([6]; 48 hours, PAC-1 ≥10 µM): greater than 50%
time of average peak plasma concentration following ingestion ([7]; 1.0 mg/kg oral): 45 min
AUC o-inf. ([7]; Mean ± SD, n=6): 310.5 ± 158.5 ng/mL/h
Cmax ([7]; Mean ± SD, n=6): 77.0 ± 37.5 ng/mL
F (absolute oral bioavailability) ([7]; Mean ± SD, n=6): 17.8 ± 9.5%
Oral clearance ([7]; Mean ± SD, n=6): 136 ± 79.6 L/h
Tmax ([7]; Mean ± SD, n=6): 0.84 ± 0.28 h
t1/2 K10 (terminal elimination half-life) ([7]; Mean ± SD, n=6): 2.08 ± 0.26 h
AUC o-inf. ([7]; individual dogs A-F, 1 mg/kg): 271 ng/mL/h and 408 ng/mL/h and 117 ng/mL/h and 508 ng/mL/h and 145 ng/mL/h and 414 ng/mL/h
Cmax ([7]; individual dogs A-F, 1 mg/kg): 63.9 ng/mL and 127 ng/mL and 31 ng/mL and 108 ng/mL and 43 ng/mL and 89 ng/mL
F (absolute oral bioavailability) ([7]; individual dogs A-F, 1 mg/kg): 16% and 17% and 8% (2×) and 31% and 27%
Oral clearance ([7]; individual dogs A-F, 1 mg/kg): 137 L/h and 77 L/h and 236 L/h and 61 L/h and 230 L/h and 75 L/h
Tmax ([7]; individual dogs A-F, 1 mg/kg): 1.09 h and 0.51 h and 0.90 h and 1.07 h and 0.45 h and 0.99 h
t1/2 K10 (terminal elimination half-life) ([7]; individual dogs A-F, 1 mg/kg): 2.02 h and 1.83 h and 1.86 h and 2.40 h and 1.97 h and 2.42 h
caspase-3 activity in cell lysate vs vehicle-treated control cells (caspase-3 [8]): failed to significantly increase
caspase-3 activity in cell lysate vs vehicle-treated control cells (caspase-3 [9]): failed to significantly increase
gastrointestinal toxicity ([10]; 48-hour CRI, 4 week monitoring, n=4): no clinically overt gastrointestinal toxicity
ALT ([10]; 48-hour CRI, Day 0): 46.7 ± 34.1 U/L
Calcium ([10]; 48-hour CRI, Day 0): 10.3 ± 0.1 mg/dL
Creatinine ([10]; 48-hour CRI, Day 0): 0.9 ± 0.2 mg/dL
Hematocrit ([10]; 48-hour CRI, Day 0): 53.0 ± 3.8%
Lymphocyte ([10]; 48-hour CRI, Day 0): 1.9 ± 0.3 ×10^3
Neutrophil ([10]; 48-hour CRI, Day 0): 5.4 ± 1.0 ×10^3
Phosphorous ([10]; 48-hour CRI, Day 0): 3.7 ± 0.4 mg/dL
Platelet ([10]; 48-hour CRI, Day 0): 1.9 ± 0.4 ×10^5
WBC ([10]; 48-hour CRI, Day 0): 8.2 ± 1.5 ×10^3
ALT ([10]; 48-hour CRI, Day 7): 57.0 ± 34.6 U/L
Calcium ([10]; 48-hour CRI, Day 7): 10.5 ± 0.3 mg/dL
Creatinine ([10]; 48-hour CRI, Day 7): 1.0 ± 0.3 mg/dL
Hematocrit ([10]; 48-hour CRI, Day 7): 55.4 ± 1.3%
Lymphocyte ([10]; 48-hour CRI, Day 7): 1.3 ± 0.2 ×10^3
Neutrophil ([10]; 48-hour CRI, Day 7): 5.0 ± 0.5 ×10^3
Phosphorous ([10]; 48-hour CRI, Day 7): 2.9 ± 0.9 mg/dL
Platelet ([10]; 48-hour CRI, Day 7): 1.8 ± 0.3 ×10^5
WBC ([10]; 48-hour CRI, Day 7): 7.0 ± 0.4 ×10^3
ALT ([10]; 48-hour CRI, Day 14): 56.3 ± 46.7 U/L
Calcium ([10]; 48-hour CRI, Day 14): 10.2 ± 0.4 mg/dL
Creatinine ([10]; 48-hour CRI, Day 14): 0.9 ± 0.1 mg/dL
Hematocrit ([10]; 48-hour CRI, Day 14): 49.3 ± 6.0%
Lymphocyte ([10]; 48-hour CRI, Day 14): 1.9 ± 0.7 ×10^3
Neutrophil ([10]; 48-hour CRI, Day 14): 4.3 ± 0.9 ×10^3
Phosphorous ([10]; 48-hour CRI, Day 14): 3.6 ± 0.3 mg/dL
Platelet ([10]; 48-hour CRI, Day 14): 2.0 ± 0.4 ×10^5
WBC ([10]; 48-hour CRI, Day 14): 7.0 ± 0.4 ×10^3
ALT ([10]; 48-hour CRI, Day 21): 49.7 ± 29.0 U/L
Calcium ([10]; 48-hour CRI, Day 21): 10.4 ± 0.4 mg/dL
Creatinine ([10]; 48-hour CRI, Day 21): 1.0 ± 0.2 mg/dL
Hematocrit ([10]; 48-hour CRI, Day 21): 50.6 ± 3.4%
Lymphocyte ([10]; 48-hour CRI, Day 21): 1.5 ± 0.2 ×10^3
Neutrophil ([10]; 48-hour CRI, Day 21): 5.9 ± 0.3 ×10^3
Phosphorous ([10]; 48-hour CRI, Day 21): 3.4 ± 0.4 mg/dL
Platelet ([10]; 48-hour CRI, Day 21): 2.2 ± 0.8 ×10^5
WBC ([10]; 48-hour CRI, Day 21): 8.4 ± 0.6 ×10^3
tolerability of CRI giving ≥ 10 µM for ≥ 24 hours ([10]; IV CRI, n=4): well-tolerated by all dogs
